This note sets out measurements from ChEMBL document CHEMBL2062422, “Design, synthesis and biological evaluation of some novel thienopyrimidines and fused thienopyrimidines as anti-inflammatory agents” (Eur J Med Chem, 2012).

The test system of series [1] is Rattus norvegicus. As to the kind of experiment: Antiinflammatory activity in albino rat sub-acute inflammatory model assessed as inhibition of turpentine-induced granuloma pouch at 10 mg/kg, po administered 1 hr […] for 7 consecutive days measured at day 8 of challenge. Type of series: functional.
Series [2] concerns Rattus norvegicus. As to the kind of experiment: Antiinflammatory activity in albino rat acute inflammatory model assessed as inhibition of formalin-induced paw edema at 10 mg/kg, po administered 1 hr post challenge measured after 1 hr. Format: functional. To be noted: in the assay text read “administered 1 hr prior to challenge” for “administered 1 hr post challenge”. The procedure, abridged: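 Rats were randomised into groups of five. Dosing was 10 mg/kg po, given 1 h before 2% formalin (0.1 mL) was injected subplantar into the left hind paw under light ether anaesthesia. […] Values are mean ± S.E., N = 5 rats.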

Series [3] deals with Rattus norvegicus. As to the kind of experiment: Antiinflammatory activity in albino rat sub-acute inflammatory model assessed as inhibition of formalin-induced paw edema at 10 mg/kg, po administered 1 hr prior to challenge for 7 consecutive days measured at day 1 of challenge.
The test system of series [4] is Rattus norvegicus. As to the kind of experiment: Antiinflammatory activity in albino rat sub-acute inflammatory model assessed as inhibition of formalin-induced paw edema at 10 mg/kg, po administered 1 hr post challenge for 7 consecutive days measured at day 8 of challenge. Format: functional. The note with it: in the assay text read “1 hr prior to challenge” for “1 hr post challenge”.

In series [5] the test system is Rattus norvegicus. As to the kind of experiment: Antiinflammatory activity in albino rat acute inflammatory model assessed as inhibition of formalin-induced paw edema at 10 mg/kg, po administered 1 hr prior to challenge measured after 4 hr.
The test system of series [6] is Rattus norvegicus. As to the kind of experiment: Antiinflammatory activity in albino rat acute inflammatory model assessed as inhibition of formalin-induced paw edema at 10 mg/kg, po administered 1 hr prior to challenge measured after 2 hr.
Series [7] has as its system Rattus norvegicus. As to the kind of experiment: Antiinflammatory activity in albino rat sub-acute inflammatory model assessed as inhibition of formalin-induced paw edema at 10 mg/kg, po administered 1 hr prior to challenge for 7 consecutive days measured at day 8 of challenge.
The nature of series [8]: Ulcerogenic activity in po dosed albino rat measured after 24 hrs. To be noted: in vivo. Type of series: toxicity, organism-based. The procedure, abridged:
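Male albino rats (180–200 g), five per group, fasted 12 h with water ad libitum. Compounds given orally as two equal doses at 0 and 12 h on three successive days, 300 mg/kg per day. Control received 1% gum acacia po. Rats killed 6 h after the last dose. Stomachs opened along the greater curvature, washed with cold saline and inspected under 3X magnification for hyperemia, hemorrhage, erosion or ulcer.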

Series [9] deals with Rattus norvegicus. The series is described as follows: Acute toxicity in albino rat at 0.1 to 0.3 g/kg/, po measured after 24 hrs. To be noted: in vivo.
Series [10] has as its system Rattus norvegicus. As to the kind of experiment: Ulcerogenic activity in albino rat assessed as hyperemia at 300 mg/kg/day administered as equal doses at 0 and 12 hrs for three consecutive days measured at 6 hrs post last dose. Format: toxicity, organism-based. To be noted: in vivo. An outline of the steps:
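Male albino rats, 180–200 g, five per group, fasted 12 h with water ad libitum. Dosing was 300 mg/kg/day po, split into equal doses at 0 and 12 h, for 3 successive days. Controls received 1% gum acacia orally. Rats were killed with ether 6 h after the last dose. Stomachs were opened along the greater curvature, washed with cold saline and inspected under a 3X lens for hyperemia, hemorrhage, hemorrhagic erosion or ulcer.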

The subject of series [11] is Rattus norvegicus. The series is described as follows: Antiinflammatory activity in albino rat acute inflammatory model assessed as inhibition of formalin-induced paw edema at 10 mg/kg, po administered 1 hr prior to challenge measured after 1 hr.

As a reminder, the inhibition in vivo is the relative decrease from the control value, in per cent. For the compound `Cc1c(C(N)=O)sc2nc(S)n(Cc3ccccc3)c(=O)c12`, the inhibition in vivo at 10 mg/kg is 4.07% in the series with Rattus norvegicus [1]; 25% in the series with Rattus norvegicus [2]; 4% in the series with Rattus norvegicus [3]; 5% with Rattus norvegicus [4]; 5% in the series on Rattus norvegicus [5]; 0% in the series with Rattus norvegicus [6].

As to `CSc1nc2sc(C(N)=O)c(C)c2c(=O)n1Cc1ccccc1`, the inhibition in vivo at 10 mg/kg in the series with Rattus norvegicus [1] worked out at 11.3%; with Rattus norvegicus [2] it was 44%; in the series with Rattus norvegicus [3], 17%; in the series with Rattus norvegicus [5], 38%; with Rattus norvegicus [7], 21%; in the series on Rattus norvegicus [6], 43%.

Usually LD50 stands for the dose expected to kill half of the subjects tested. Regarding `Cc1c(C(N)=O)sc2nc(NN)n(Cc3ccccc3)c(=O)c12`, the inhibition in vivo at 10 mg/kg in the series with Rattus norvegicus [1] was found to be 44.8%; in the series on Rattus norvegicus [2], 69%; with Rattus norvegicus [3] it was 43%; in the series with Rattus norvegicus [4] it was 43%; in the series with Rattus norvegicus [5], 51%; in the series with Rattus norvegicus [6] it was 61%. The 50% lethal dose (LD50) at 24 h in [8] is over 300 mg/kg. Also, the Activity entry is listed as “Non-toxic” in the series on Rattus norvegicus [9] and 10% in the series on Rattus norvegicus [10].

Take `Cc1c(C(N)=O)sc2nc(N/N=C/c3ccc(Br)cc3)n(Cc3ccccc3)c(=O)c12`: the inhibition in vivo at 10 mg/kg in the series on Rattus norvegicus [1] was 34.4%; with Rattus norvegicus [2], 69%; in the series with Rattus norvegicus [3], 39%; in the series with Rattus norvegicus [4], 34%; in the series on Rattus norvegicus [5], 44%; in the series on Rattus norvegicus [6] it was 39%.

On to `Cc1c(C(N)=O)sc2c1c(=O)n(Cc1ccccc1)c1nnc(-c3ccc(Br)cc3)n21`, for which the inhibition in vivo at 10 mg/kg in the series on Rattus norvegicus [1] was determined as 41.2%; in the series on Rattus norvegicus [3], 37%; with Rattus norvegicus [4], 30%; in the series with Rattus norvegicus [5], 41%; in the series on Rattus norvegicus [11] it was 31%; in the series with Rattus norvegicus [6], 39%.

As for `CC(=O)N1N=C2N(Cc3ccccc3)C(=O)c3c(sc(C(N)=O)c3C)N2C1c1ccc(Br)cc1` (centres undefined), the inhibition in vivo at 10 mg/kg was determined as 39.8% in the series with Rattus norvegicus [1]; 33% with Rattus norvegicus [3]; 30% in the series on Rattus norvegicus [4]; 36% with Rattus norvegicus [5]; 31% in the series with Rattus norvegicus [11]; 30% in the series with Rattus norvegicus [6].

Take `Cc1c(C(N)=O)sc2c1c(=O)n(Cc1ccccc1)c1n[nH]c(=S)n21`: the inhibition in vivo at 10 mg/kg in the series with Rattus norvegicus [1] is 23.1%; with Rattus norvegicus [2], 50%; in the series with Rattus norvegicus [3] it was 41%; with Rattus norvegicus [4], 34%; with Rattus norvegicus [5], 51%; in the series on Rattus norvegicus [6], 56%. In addition, in [8], the LD50 at 24 h is over 300 mg/kg. For the same compound, the Activity entry was “Non-toxic” in the series with Rattus norvegicus [9] and 10% in the series on Rattus norvegicus [10].

Consider `CCOC(=O)CSc1nnc2n(Cc3ccccc3)c(=O)c3c(C)c(C(N)=O)sc3n12`, for which the inhibition in vivo at 10 mg/kg amounted to 41.2% in the series with Rattus norvegicus [1]; 56% in the series on Rattus norvegicus [2]; 41% in the series with Rattus norvegicus [3]; 36% in the series on Rattus norvegicus [4]; 49% in the series on Rattus norvegicus [5]; 61% in the series with Rattus norvegicus [6]. In addition, the LD50 at 24 h in [8] was over 300 mg/kg. The Activity result in the series with Rattus norvegicus [9] is “Non-toxic”; with Rattus norvegicus [10] it was 20%.

With `Cc1c(C(N)=O)sc2c1c(=O)n(Cc1ccccc1)c1nnc(-c3ccccc3Cl)n21`, the inhibition in vivo at 10 mg/kg stood at 35.7% with Rattus norvegicus [1]; 37% in the series on Rattus norvegicus [2]; 33% in the series on Rattus norvegicus [3]; 30% with Rattus norvegicus [4]; 49% with Rattus norvegicus [5]; 43% with Rattus norvegicus [6].

Take `Cc1c(C(N)=O)sc2c1c(=O)n(Cc1ccccc1)c1nncn21`: the inhibition in vivo at 10 mg/kg was 39.4% with Rattus norvegicus [1]; 56% in the series on Rattus norvegicus [2]; 39% in the series with Rattus norvegicus [3]; 32% in the series with Rattus norvegicus [4]; 54% in the series on Rattus norvegicus [5]; 43% in the series on Rattus norvegicus [6].

For the compound `Cc1c(C(N)=O)sc2c1c(=O)n(Cc1ccccc1)c1n[nH]c(=O)n21`, the inhibition in vivo at 10 mg/kg in the series with Rattus norvegicus [1] turned out to be 38.5%; in the series with Rattus norvegicus [2], 75%; with Rattus norvegicus [3], 43%; with Rattus norvegicus [4], 37%; with Rattus norvegicus [5], 49%; with Rattus norvegicus [6], 61%. In addition, the LD50 at 24 h in [8] was over 300 mg/kg. Besides, the Activity entry in the series on Rattus norvegicus [9] and in the series on Rattus norvegicus [10] was “Non-toxic” each time.

In the case of `CCOC(=O)Cc1nnc2n(Cc3ccccc3)c(=O)c3c(C)c(C(N)=O)sc3n12`, the inhibition in vivo at 10 mg/kg with Rattus norvegicus [1] worked out at 39.8%; in the series with Rattus norvegicus [3], 46%; in the series on Rattus norvegicus [4], 37%.

Regarding `Cc1c(C(N)=O)sc2c1C(=O)N(Cc1ccccc1)C1=NN=C(c3ccc(Cl)cc3)CN12`, the inhibition in vivo at 10 mg/kg is 38.5% in the series with Rattus norvegicus [1]; 44% with Rattus norvegicus [2]; 46% in the series with Rattus norvegicus [3]; 37% in the series on Rattus norvegicus [4]; 46% with Rattus norvegicus [5]; 43% in the series with Rattus norvegicus [6].

On to `Cc1c(C(N)=O)sc2nc(-n3nc(-c4ccc(Cl)cc4)cc3N)n(Cc3ccccc3)c(=O)c12`, for which the inhibition in vivo at 10 mg/kg in the series with Rattus norvegicus [1] is 40.3%; with Rattus norvegicus [2], 56%; in the series on Rattus norvegicus [3] it was 35%; in the series with Rattus norvegicus [4], 30%; in the series with Rattus norvegicus [5], 46%; in the series with Rattus norvegicus [6] it was 52%. Besides, the LD50 at 24 h in [8] was over 300 mg/kg. Besides, the Activity entry in the series on Rattus norvegicus [9] and with Rattus norvegicus [10] was “Non-toxic” each time.

For the compound `Cc1cc(C)n(-c2nc3sc(C(N)=O)c(C)c3c(=O)n2Cc2ccccc2)n1`, the inhibition in vivo at 10 mg/kg in the series with Rattus norvegicus [1] came to 40.3%; in the series on Rattus norvegicus [2] it was 44%; with Rattus norvegicus [3] it was 39%; in the series on Rattus norvegicus [4], 32%; in the series on Rattus norvegicus [5] it was 49%; in the series with Rattus norvegicus [6] it was 39%.

For the compound `CC1=NN(c2nc3sc(C(N)=O)c(C)c3c(=O)n2Cc2ccccc2)C(=O)C1`, the inhibition in vivo at 10 mg/kg was 38.9% with Rattus norvegicus [1]; 37% in the series on Rattus norvegicus [2]; 39% with Rattus norvegicus [3]; 34% in the series on Rattus norvegicus [4]; 46% with Rattus norvegicus [5]; 48% in the series with Rattus norvegicus [6]. Further, the 50% lethal dose (LD50) at 24 h in [8] is over 300 mg/kg. Besides, the Activity result in the series on Rattus norvegicus [9] and in the series with Rattus norvegicus [10] was “Non-toxic” in each case.

Turning to `O=C([O-])Cc1ccccc1Nc1c(Cl)cccc1Cl.[Na+]` [DICLOFENAC SODIUM], the inhibition in vivo at 10 mg/kg in the series on Rattus norvegicus [2] worked out at 63%. The Activity result in the series with Rattus norvegicus [10] is recorded as “Non-toxic”.

Consider `COc1ccc2c(c1)c(CC(=O)O)c(C)n2C(=O)c1ccc(Cl)cc1` [INDOMETHACIN], for which the Activity with Rattus norvegicus [10] was found to be 100%.
